# In PMC6469250 (Annals of Clinical and Translational Neurology, 2019):
# Read-outs that look alike come from different tables or passages of the source.
# Columns and labels:
# hLTP = conditions: cited from earlier work
# 5xFAD mice [1] = test: Memory tasks: novel object recognition and step-through passive avoidance; format: in vivo; conditions: 5xFAD mice at 9 months of age; no significant memory deficits in 5xFAD/control diet mice
# [2] = Pharmacokinetics in mice: total plasma and brain concentrations by LC-MS; format: in vivo; conditions: male, C57BL/6J, mouse
# [3] = humans; cited from earlier work
# KCa3.1 [4] = molecular target: KCa3.1 (Mus musculus, UniProt O89109); test: Whole-cell patch-clamp on AβO-activated cultured primary microglia; format: cell-based; conditions: AβO 100 nmol/L 24 h, senicapoc 1 μmol/L (Fig. 7A)
# Method in brief: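 Whole-cell patch-clamp was done on cultured primary microglia after 24 h AβO (100 nmol/L) with test compound or vehicle. An aspartate-based internal solution was used. KCa3.1 conductance was taken from the slope of the TRAM-34-sensitive KCa current between −80 and −75 mV.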
# 5xFAD mice [5] = format: in vivo
# Method in brief: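 Six-month-old 5xFAD and Wt littermates got 2400 ppm test compound or control diet for three months (n = 9/group). Frozen 20 μm sections were stained overnight at 4°C with anti-Iba-1, CD68 or CD11b (1:200), Alexa secondaries (1:700) and FSB (400 nmol/L) for plaques. KCa3.1 was detected with APC064 or P4997 (1:3000); microglial co-localisation used three images per mouse. Imaging and analysis were blinded.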
# primary microglia = test: AβO-induced proinflammatory activation of cultured primary microglia; format: cell-based, mouse
# Method in brief: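 Primary microglia came from mixed glia cultures and were exposed to AβO (100 nmol/L) for 24 h with test compound or vehicle. For qPCR, RNA was kit-extracted and analysed by the 2‑ΔΔCt method with Actb as reference. For p38MAPK, cells were lysed in Triton/SDS buffer with protease and phosphatase inhibitors, then immunoblotted with anti-phospho-p38MAPK and anti-p38MAPK (1:1000).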
# 5xFAD mice [6] = test: hLTP in hippocampal slices from treated 5xFAD mice; format: in vivo; conditions: senicapoc diet for three months; to the level of Wt mice (Fig. 8F and G)
# Method in brief: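 5xFAD and Wt littermates aged six months were fed test compound-medicated (2400 ppm) or control diet for three months. Hippocampal slices then received high-frequency stimulation. The read-out was mean percent change in fEPSP slope from baseline, averaged 50–60 min after HFS, from 8–12 slices of 5–6 mice per group. Data are mean ± SE; two-way ANOVA with Bonferroni.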
# KCa3.1 [7] = conditions: read-out: IC50 for KCa3.1 inhibition; cited from earlier work
# [8] = cited from earlier work
# 5xFAD mice [9] = test: qPCR of acutely isolated microglia after three months of senicapoc diet; format: in vivo
# Method in brief: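 Six-month-old 5xFAD and Wt littermates were fed 2400 ppm test compound or control diet ad lib for three months (n = 9/group). Microglia were acutely isolated with anti-CD11b magnetic beads. RNA was extracted, reverse-transcribed and pre-amplified. Pro-inflammatory and M2-like transcripts (Arg1, CD206, […], IGF-1) were quantified by 2‑ΔΔCt against Actb. Groups were compared by two-way ANOVA with Bonferroni.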
# [10] = cited from earlier work; remark: listed apart in the source
# [11] = Pharmacokinetics in rats: total plasma and brain concentrations by LC-MS; format: in vivo; conditions: oral gavage 50 mg/kg, rats (Fig. 6D)
# Chain of KCa3.1 (Mus musculus, UniProt O89109) (O89109 whole entry): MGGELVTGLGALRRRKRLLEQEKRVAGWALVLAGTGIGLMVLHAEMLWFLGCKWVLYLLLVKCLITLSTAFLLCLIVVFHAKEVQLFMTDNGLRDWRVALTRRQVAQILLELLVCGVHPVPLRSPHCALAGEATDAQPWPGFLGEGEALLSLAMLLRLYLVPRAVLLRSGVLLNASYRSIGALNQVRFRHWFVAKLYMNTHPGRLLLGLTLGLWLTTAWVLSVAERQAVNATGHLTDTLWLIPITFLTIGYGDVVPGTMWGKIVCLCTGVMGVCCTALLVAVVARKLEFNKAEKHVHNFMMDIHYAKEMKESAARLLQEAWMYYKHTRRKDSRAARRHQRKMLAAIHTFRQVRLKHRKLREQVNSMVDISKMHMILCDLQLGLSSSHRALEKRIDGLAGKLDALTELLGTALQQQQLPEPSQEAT
structure (smiles),measurement,setting,value
CN(C)c1ccc(O)c2c1C[C@H]1C[C@H]3[C@H](N(C)C)C(O)=C(C(N)=O)C(=O)[C@@]3(O)C(O)=C1C2=O [minocycline],hLTP disruption by Aβ,hLTP,prevent the hLTP disruption
NC(=O)C(c1ccccc1)(c1ccc(F)cc1)c1ccc(F)cc1 [senicapoc],cognitive benefit,5xFAD mice [1],could not be demonstrated
same,concentration at 1 h,"[2]; brain, ip, 50 mg/kg",43 ± 8 µM
same,half-life,[2]; plasma,~1 h
same,half-life,[3],~ 7 day
same,AβO-induced microglial KCa3.1 currents,KCa3.1 [4],block
same,number of microglia expressing KCa3.1,5xFAD mice [5]; medicated diet for three months (Fig. 8B),significantly reduced
same,reduction of CD11b immunoreactivity,"5xFAD mice [5]; medicated diet for three months, P < 0.001 (Fig. 8A)",45%
same,AβO-induced microglial proliferation,"primary microglia; AβO 100 nmol/L 24 h, senicapoc 1 μmol/L if not otherwise indicated (Fig. 7B)",block
same,AβO-induced production of NO,"primary microglia; AβO 100 nmol/L 24 h, senicapoc 1 μmol/L if not otherwise indicated (Fig. 7E)",block
same,"AβO-induced expression of microglial activation mediators IL-1β, IL-6 and iNOS","primary microglia; AβO 100 nmol/L 24 h, senicapoc 1 μmol/L, qPCR (Fig. 7C)",block
same,AβO-induced activation of p38MAPK,"primary microglia; AβO 100 nmol/L, senicapoc 1 μmol/L, Western blotting (Fig. 7D)",block
same,reduced induction of hLTP in 5xFAD mice,5xFAD mice [6],rectified
same,IC50,KCa3.1 [7],11 nM
same,protein binding,[8],95%
same,"expressions of proinflammatory modulators IL-1β, TNF-α, IL-6, and iNOS (qPCR)",5xFAD mice [9]; medicated diet for three months (Fig. 8C),significantly reduced
same,markers typical of an M2-like phenotype (qPCR),5xFAD mice [9]; medicated diet for three months (Fig. S5),no changes
same,hemolysis and hemoglobin levels,[10]; Phase-2 clinical trial,reduced hemolysis and increased hemoglobin levels
same,primary clinical end-point: reduction in the rate of vaso-occlusive pain crisis,[10]; Phase-3,failed to achieve its primary clinical end‐point
same,safety and tolerability in humans,[10]; Phase-3 clinical trial for sickle cell anemia,safe and well‐tolerated
same,oral availability,[11],roughly 60%
